Converted amounts (≈) assume the structure as drawn.
How the values were obtained:
[1] = Tmax in wound interstitial fluid of diabetic patient with chronic wound infection at […], iv loading dose followed by […], iv BID for […] by microdialysis; type: ADME, organism-based; details: human
How it was run: (§1)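 Subcutaneous microdialysis probes (30 mm membrane, 20 kDa cutoff) placed before dosing, one within 10 cm of wound margin and one in uninfected thigh of the same limb. Patients given IV 100 mg load then 50 mg q12h.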

[2] = Terminal half life in wound interstitial fluid of diabetic patient with chronic wound infection at […], iv loading dose followed by […], iv BID for […] by microdialysis; type: ADME, organism-based; details: human; how it was run: as §1
[3] = Cmax in wound interstitial fluid of diabetic patient with chronic wound infection at […], iv loading dose followed by […], iv BID for […] by microdialysis; type: ADME, organism-based; parameters: route intravenous; details: human; how it was run: as §1
[4] = AUC (0 to 24 hrs) in wound interstitial fluid of diabetic patient with chronic wound infection at […], iv loading dose followed by […], iv BID for […] by microdialysis; type: ADME, organism-based; parameters: time < 24 hr, route intravenous; details: human; how it was run: as §1
[5] = Ratio of AUC (0 to 24 hrs) in patient with complicated skin and skin structure infections to MIC for Staphylococcus aureus; type: functional
Plasma [6] = experiment: fCmax in plasma of diabetic patient with chronic wound infection at […], iv loading dose followed by […], iv BID for 2 to 3 doses by microdialysis; type: ADME, organism-based; details: human, in vivo
How it was run: (§2)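 Steady-state plasma after IV 100 mg loading then 50 mg every 12 h (1-h infusions) in diabetic patients. Total HPLC plasma levels converted to free using a polynomial fitted to ultrafiltration-derived percent unbound versus plasma concentration (y = y0 + a/x + b/x² + c/x³). Free-drug profiles analysed noncompartmentally; Cmax by visual inspection.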

[7] = Terminal half life in thigh interstitial fluid of diabetic patient with chronic wound infection at […], iv loading dose followed by […], iv BID for […] by microdialysis; type: ADME, organism-based; details: human; how it was run: as §1
[8] = Volume of distribution at steady state in plasma of diabetic patient with chronic wound infection at […], iv loading dose followed by […], iv BID for 2 to 3 doses by microdialysis; type: ADME, organism-based; details: human, read-out: Vdss
How it was run: (§3)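 Eight adult diabetic patients; IV 100 mg loading dose over 1 h via peripheral vein, then 50 mg over 1 h every 12 h for 2–3 further doses. Heparinized venous blood from contralateral arm at 0–12 h over a steady-state interval; plasma stored −80°C; HPLC (linear 0.05–5 μg/ml). Noncompartmental analysis: Cmax by inspection, log-linear trapezoidal AUC0-24, t1/2 = 0.693/λz (≥3 terminal points), […].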

[9] = Ratio of AUC (0 to 24 hrs) in plasma diabetic patient with chronic wound infection to MIC for methicillin-resistant Staphylococcus aureus; type: functional
How it was run: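 Eight adult diabetic patients; tigecycline 100 mg IV over 1 h, then 50 mg over 1 h every 12 h for 2–3 more doses. Venous plasma was sampled over the 12-h steady-state interval and total drug measured by HPLC.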

[10] = Drug penetration in blister fluid of healthy human at […], iv loading dose followed by […], iv BID for 2 to 3 doses by microdialysis; type: ADME, organism-based; details: in vivo
[11] = Cmax in thigh interstitial fluid of diabetic patient with chronic wound infection at […], iv loading dose followed by […], iv BID for […] by microdialysis; type: ADME, organism-based; parameters: route intravenous; details: human; how it was run: as §1
Staphylococcus aureus = experiment: Antimicrobial activity against methicillin-resistant Staphylococcus aureus by CLSI method; type: functional
[12] = Terminal half life in plasma of diabetic patient with chronic wound infection at […], iv loading dose followed by […], iv BID for 2 to 3 doses by microdialysis; type: ADME, organism-based; details: human; how it was run: as §3
[13] = Cmax in plasma of diabetic patient with chronic wound infection at […], iv loading dose followed by […], iv BID for 2 to 3 doses by microdialysis; type: ADME, organism-based; parameters: route intravenous; details: human; how it was run: as §3
Plasma [14] = experiment: AUC (0 to 24 hrs) in plasma of diabetic patient with chronic wound infection at […], iv loading dose followed by […], iv BID for 2 to 3 doses by microdialysis; type: ADME, organism-based; parameters: time < 24 hr, route intravenous; details: human, in vivo; how it was run: as §3
[15] = fAUC (0 to 24 hrs) to MIC for Staphylococcus aureus infected in thigh of ICR mouse; type: functional, Thigh muscle
[16] = Ratio of fAUC (0 to 24 hrs) in plasma of diabetic patient with chronic wound infection to MIC for methicillin-resistant Staphylococcus aureus; type: functional
How it was run: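 Same patients and IV regimen (100 mg load, then 50 mg q12h). Total plasma levels measured by HPLC over the 12-h steady-state interval were converted to free drug using a polynomial fit of ultrafiltration protein binding, measured in triplicate at 1, 6 and 12 h.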

Plasma [17] = experiment: Clearance at steady state in plasma of diabetic patient with chronic wound infection at […], iv loading dose followed by […], iv BID for 2 to 3 doses by microdialysis; type: ADME, organism-based; details: human, in vivo; how it was run: as §3
[18] = Tmax in thigh interstitial fluid of diabetic patient with chronic wound infection at […], iv loading dose followed by […], iv BID for […] by microdialysis; type: ADME, organism-based; details: human; how it was run: as §1
[19] = Drug recovery in wound interstitial fluid of diabetic patient with chronic wound infection at […], iv loading dose followed by […], iv BID for 2 to 3 doses by microdialysis; type: ADME, organism-based; details: human, in vivo
How it was run: (§4)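 In vivo recovery by retrodialysis for each catheter after the final sampling. Perfusate was lactated Ringer's containing 500 μg/ml drug, perfused for 1 h at 2 μl/min. Recovery = 100 − (100 × Cdialysate/Cperfusate), measured by HPLC.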

[20] = Ratio of AUC (0 to 24 hrs) in thigh interstitial fluid of diabetic patient with chronic wound infection to MIC for methicillin-resistant Staphylococcus aureus; type: functional, Thigh muscle
[21] = Tmax in plasma of diabetic patient with chronic wound infection at […], iv loading dose followed by […], iv BID for 2 to 3 doses by microdialysis; type: ADME, organism-based; details: human; how it was run: as §3
[22] = fTmax in plasma of diabetic patient with chronic wound infection at […], iv loading dose followed by […], iv BID for 2 to 3 doses by microdialysis; type: ADME, organism-based; details: human; how it was run: as §2
[23] = Drug penetration in thigh interstitial fluid of diabetic patient with chronic wound infection at […], iv BID for […] by microdialysis; type: ADME, organism-based; details: human, in vivo
How it was run: (§5)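 Tissue penetration is interstitial AUC0-24 (wound or thigh, microdialysis, recovery-corrected) divided by free plasma AUC0-24 × 100. Free plasma values come from the protein-binding polynomial applied to total concentrations. Sampling over a 12-h steady-state interval after IV 100 mg load then 50 mg q12h. Sites were compared by t test or Mann-Whitney.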

[24] = Drug recovery in thigh interstitial fluid of diabetic patient with chronic wound infection at […], iv loading dose followed by […], iv BID for 2 to 3 doses by microdialysis; type: ADME, organism-based; details: human, in vivo; how it was run: as §4
[25] = Drug penetration in wound interstitial fluid of diabetic patient with chronic wound infection at […], iv loading dose followed by […], iv BID for […] by microdialysis; type: ADME, organism-based; details: human, in vivo; how it was run: as §5
[26] = AUC (0 to 24 hrs) in thigh interstitial fluid of diabetic patient with chronic wound infection at […], iv loading dose followed by […], iv BID for […] by microdialysis; type: ADME, organism-based; parameters: time < 24 hr, route intravenous; details: human; how it was run: as §1

**Q.** Which Tmax [1] does the source give for `CN(C)c1cc(NC(=O)CNC(C)(C)C)c(O)c2c1C[C@H]1C[C@H]3[C@H](N(C)C)C(O)=C(C(N)=O)C(=O)[C@@]3(O)C(O)=C1C2=O` [TIGECYCLINE] here?
**A.** 4.38 h

**Q.** What about the half-life [2] of the same compound?
**A.** 24.9 h

**Q.** And the Cmax [3]?
**A.** 160 ng/mL

**Q.** And the AUC at 24 h [4]?
**A.** 2600 ng·h/mL

**Q.** And the RatioAUC/MIC [5]?
**A.** 17.9

**Q.** What about the Cmax_unbound (Plasma [6]) of the same compound?
**A.** 160 ng/mL

**Q.** And the half-life [7]?
**A.** 16 h

**Q.** What about the Vd [8] of the same compound?
**A.** 3.95 L/kg

**Q.** And the RatioAUC/MIC [9]?
**A.** 33.25

**Q.** And the Drug uptake [10]?
**A.** 74%

**Q.** What about the Cmax [11] of the same compound?
**A.** 180 ng/mL

**Q.** What about the MIC90 (Staphylococcus aureus) of the same compound?
**A.** 0.12 µg/mL (≈ 0.205 µM)

**Q.** What about the half-life [12] of the same compound?
**A.** 9.73 h

**Q.** What about the Cmax [13] of the same compound?
**A.** 420 ng/mL

**Q.** And the AUC (Plasma [14])?
**A.** 3990 ng·h/mL

**Q.** What about the fAUC/MIC [15] of the same compound?
**A.** 5.7

**Q.** What about the RatioAUC/MIC [16] of the same compound?
**A.** 22.1

**Q.** What about the CLss (Plasma [17]) of the same compound?
**A.** 4.67 mL/min/kg

**Q.** What about the Tmax [18] of the same compound?
**A.** 3.38 h

**Q.** And the Activity [19]?
**A.** 57.03%

**Q.** What about the RatioAUC/MIC [20] of the same compound?
**A.** 21

**Q.** And the Tmax [21]?
**A.** 1.13 h

**Q.** And the Tmax [22]?
**A.** 1.13 h

**Q.** What about the Drug uptake [23] of the same compound?
**A.** 98.94%

**Q.** What about the Activity [24] of the same compound?
**A.** 53.48%

**Q.** What about the Drug uptake [25] of the same compound?
**A.** 100%

**Q.** And the AUC at 24 h [26]?
**A.** 2520 ng·h/mL

From ChEMBL document CHEMBL1671769, “Tissue penetration and pharmacokinetics of tigecycline in diabetic patients with chronic wound infections described by using in vivo microdialysis” (Antimicrob Agents Chemother, 2010)
